What was measured:
Rattus norvegicus [1] = test: Hypotensive activity in normotensive anesthetized Wistar rat assessed as decrease in diastolic blood pressure at 2 mg/kg, iv administered as single dose measured 60 mins post dose relative to control; assay type: functional; settings: 1 h
Method in brief: (§1)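 Male Wistar rats (200–250 g), groups of six, anaesthetized with thiopental 70 mg/kg ip. Left carotid artery cannulated with heparinized saline-filled tubing for pressure recording. Compounds dissolved in water and given once iv. Blood pressure taken at 0 min (control) and over 60 min afterward. Data as mean ± SEM, analysed by one-way ANOVA with Dunnett's test against 0 min.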

Rattus norvegicus [2] = test: Hypotensive activity in normotensive anesthetized Wistar rat assessed as decrease in systolic blood pressure at 5 mg/kg, iv administered as single dose measured 60 mins post dose relative to control; assay type: functional; settings: 1 h; method in brief: as §1
Rattus norvegicus [3] = test: Hypotensive activity in normotensive anesthetized Wistar rat assessed as decrease in diastolic blood pressure at 5 mg/kg, iv administered as single dose measured 60 mins post dose relative to control; assay type: functional; settings: 1 h; method in brief: as §1
Rattus norvegicus [4] = test: Hypotensive activity in normotensive anesthetized Wistar rat assessed as decrease in systolic blood pressure at 2 mg/kg, iv administered as single dose measured 60 mins post dose relative to control; assay type: functional; settings: 1 h; method in brief: as §1
[5] = biological target: T1, 5-hydroxytryptamine receptor 1A (Homo sapiens) (UniProt P08908); test: Displacement of [3H]-8-OH-DPAT from human 5-HT1A receptor expressed in CHO-K1 cell membranes at 1 uM after 1 hr by micro beta2 scintillation counting analysis
T1 sequence (whole entry): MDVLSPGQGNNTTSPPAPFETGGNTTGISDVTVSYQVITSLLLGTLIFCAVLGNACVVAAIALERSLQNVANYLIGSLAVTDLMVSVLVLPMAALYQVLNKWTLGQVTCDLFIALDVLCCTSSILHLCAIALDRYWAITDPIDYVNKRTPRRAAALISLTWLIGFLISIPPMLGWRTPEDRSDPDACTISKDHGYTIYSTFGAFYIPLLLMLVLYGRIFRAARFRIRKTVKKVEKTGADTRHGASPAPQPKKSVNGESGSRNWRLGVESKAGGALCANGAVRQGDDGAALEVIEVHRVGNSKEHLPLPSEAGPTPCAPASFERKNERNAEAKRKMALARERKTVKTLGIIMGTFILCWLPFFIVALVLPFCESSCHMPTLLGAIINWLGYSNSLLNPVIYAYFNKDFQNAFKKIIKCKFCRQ
Method in brief: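 Membranes of CHO-K1 cells stably expressing human 5-HT1A or 5-HT7 receptor. Buffer 50 mM Tris–HCl, 0.1 mM EDTA, 10 mM MgCl2. Each compound screened at final 10 µM and 1 µM. Incubation at 37 °C, 1 h for 5-HT1A and 2 h for 5-HT7. Non-specific binding defined with 10 µM 5-HT (5-HT1A) or 10 µM methiothepine (5-HT7). Output is percent inhibition of specific binding.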

SMILES | inhibition in vivo at 2 mg/kg (Rattus norvegicus [1]) [%] | inhibition in vivo at 5 mg/kg (Rattus norvegicus [2]) [%] | inhibition in vivo at 5 mg/kg (Rattus norvegicus [3]) [%] | inhibition in vivo at 2 mg/kg (Rattus norvegicus [4]) [%] | inhibition [5] [%]
COc1ccccc1OCCN1CCC(NS(=O)(=O)c2cncc3ccccc23)CC1 | 4 to 8 | 6 to 11 | 2 to 8 | 4 to 10 | 69
COc1ccc(S(=O)(=O)NCC2CCN(CCOc3ccccc3OC)CC2)cc1OC |  |  |  |  | 72
CC(C)Oc1ccccc1OCCN1CCC(CNS(=O)(=O)c2cccc3cccnc23)CC1 |  |  |  |  | 61
COc1ccccc1OCCN1CCC(CNS(=O)(=O)c2cncc3ccccc23)CC1 |  |  |  |  | 78
CC(C)Oc1ccccc1OCCN1CCC(CNS(=O)(=O)c2cccc(Cl)c2F)CC1 |  | 2 to 5 |  | 7 | 59

Reference: ChEMBL document CHEMBL3861996, “Arylsulfonamide derivatives of (aryloxy)ethyl pyrrolidines and piperidines as α1-adrenergic receptor antagonist with uro-selective activity” (Bioorg Med Chem, 2016)
